Screens (PubChem BioAssay)
NR2E3 ag-1: human photoreceptor-specific nuclear receptor agonism; Q9Y5X4; inhibition of corepressor binding, % at 3.98 µM; actives 0.35% (n = 360,000); CHO-S Gal4-NCOR/VP16-NR2E3 two-hybrid, luciferase;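 active means inhibition above the mean of all tested compounds plus 3 SD, cut at about 70% in these data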;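 further: 0% = DMSO with NR2E3 transfected cells and 100% = cells lacking NR2E3 construct; higher means lower luciferase signal from less NR2E3 corepressor binding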
Rev-erbA mod: Rev-erb alpha (human) modulation; P20393; Rev-erbα–FITC-DNA binding, fluorescence polarization, 90 min; activity, % at 10 µM; actives 0.79% (n = 370,000); AID 1259318;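 active means activity above about 14%, limit read from the data; passing the limit was not always enough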;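 further: 0% = DMSO wells with 35 nM protein and 100% = DMSO wells with 750 nM protein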
Target sequence (P20393 whole entry, looked up): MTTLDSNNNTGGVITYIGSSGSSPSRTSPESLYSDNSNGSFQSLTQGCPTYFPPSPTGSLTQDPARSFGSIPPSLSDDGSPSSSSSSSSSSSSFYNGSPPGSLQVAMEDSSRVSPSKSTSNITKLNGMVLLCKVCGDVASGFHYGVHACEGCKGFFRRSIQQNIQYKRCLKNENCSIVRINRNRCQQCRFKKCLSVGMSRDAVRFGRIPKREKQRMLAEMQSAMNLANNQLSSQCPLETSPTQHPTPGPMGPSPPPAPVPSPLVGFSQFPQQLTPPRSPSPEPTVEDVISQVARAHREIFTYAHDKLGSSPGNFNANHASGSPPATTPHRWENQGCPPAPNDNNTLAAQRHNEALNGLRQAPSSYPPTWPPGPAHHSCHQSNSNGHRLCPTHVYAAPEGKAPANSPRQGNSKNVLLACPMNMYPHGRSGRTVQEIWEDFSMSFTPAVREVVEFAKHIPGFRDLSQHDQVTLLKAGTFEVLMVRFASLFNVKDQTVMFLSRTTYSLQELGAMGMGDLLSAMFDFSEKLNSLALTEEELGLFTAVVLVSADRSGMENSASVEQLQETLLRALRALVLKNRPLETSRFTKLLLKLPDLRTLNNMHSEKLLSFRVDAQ
NR2E3 ag-2: activates human photoreceptor nuclear receptor NR2E3. Q9Y5X4. inhibition of corepressor binding, % at 4.78 µM. actives 0.12% (n = 320,000). GST-NR2E3/biotin-RetCOR TR-FRET, 1536-well;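 active means percent inhibition above the cutoff of mean plus 3 SD of all tested compounds, set per screening campaign, cut at about 20% in these data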;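 further: 0% = DMSO wells and 100% = biotin wells as full block of FRET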
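Material: NR2E3–RetCOR corepressor complex / Incubation: Compound–protein incubation for 5 h at 4 °C / Dosing: compound at 4.8 µM, single dose / Detection: time-resolved FRET / Benchmarks: high control biotin, low control 0.6% DMSO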
PG9 Ab binder: small molecules binding HIV-1 gp120 antibody PG9. inhibition, % at 6.7 µM. TR-FRET gp120-PG9 antibody binding. actives 0.43% (n = 360,000); in the data active means inhibition above about 8.5%
Rev-erbA confirm: Rev-erb alpha (human) modulation, hit confirmation. actives 61% (n = 3,000). shares compounds with Rev-erbA mod. Rev-erb alpha FITC-DNA binding, fluorescence polarization, 90 min. activation, % at 25 µM;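 active means activation at or above a set limit, or at least 3 SD above the negative control mean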;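 further: 0% = 35 nM protein with DMSO and 100% = 750 nM protein high control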
RORg DNA counter: affects RORgamma DNA binding in a Rev-erb alpha counter-screen; shares compounds with Rev-erbA mod; purified RORgamma protein-FITC-DNA binding, fluorescence polarization; IC50, µM; actives 8% (n = 910); AID 1259320;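 active means Compounds whose fitted half-maximal concentration for disrupting protein-DNA binding is below 10 micromolar; the record names Rev-erb in its text, so the target is in doubt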
An asterisk follows results filed as active; i = inactive; nt = not tested or not shown; ! = not active in a repeat. A selection: hits, their analogues and other compounds. The true share with any hit is near 1.5%.

SMILES	NR2E3 ag-1	Rev-erbA mod	NR2E3 ag-2	PG9 Ab binder	Rev-erbA confirm	others
CCCCCn1c(SCC(=O)c2ccccc2)nc2cc(C(=O)NCC3CCCO3)ccc2c1=O (stereo not given)	-15	69*	nt	-1	25*
O=C(CCCC(=O)c1ccccc1)Nc1ccc(F)cc1	-35	-3	-2	-1	nt
COc1ccc(NC(=O)c2cc(-c3ccc4c(c3)OCO4)on2)cc1	-41	33*	-4	-2	1
O=C(Nc1ccc(Br)cn1)c1ccc2ccccc2c1	-91	3	1	0	nt
COC(=O)C1CSC(C)(C)C(=O)N1 (stereo not given)	15	3	1	1	nt
O=C(Nc1nnc(-c2ccc3c(c2)OCCO3)o1)c1ccc(Cc2ccccc2)cc1	-23	31*	-1	2	3
Cc1cccc(N(C(=O)c2snc(C(N)=O)c2N)C(C(=O)NCC2CCCO2)c2ccc(N(C)C)cc2)c1 (stereo not given)	-14	46*	1	0	14
O=C(O)c1ccc(N/N=C/c2ccc(C(F)(F)F)cc2)cc1	-20	-2	-1	0	nt
O=C(Nc1cc(S(=O)(=O)N2CCOCC2)ccc1N1CCCCC1)c1cc(-c2ccccn2)nc2ccccc12	17	25*	0	-1	2
CCCCOCCCNC(=O)C[C@H]1C(=O)N(Cc2ccc(OC)cc2)C2=CCCCC[C@@]21C(=O)OC	nt	-10	nt	nt	nt
COc1ccc(CNC(=O)CS(=O)(=O)Cc2nc(-c3ccc(OC)cc3)oc2C)cc1	-26	1	-2	0	nt
CCC(=O)N=c1sc2cc(F)cc(F)c2n1C	-37	-6	2	-1	nt
CCOC(=O)c1cc2sccc2n1CC(=O)Nc1ccc(OC)c(OC)c1	-14	3	2	0	nt
Cc1nc(C(N)=O)nc2ccccc12	-23	-3	1	0	nt
Cc1cc(C)c(NC(=O)CSc2nc(COc3ccccc3)nc3ccccc23)c(C)c1	-26	55*	-5	0	47*	RORg DNA counter=>40
CCC(c1ccc(O)cc1)C(CC)c1ccc(O)cc1 (stereo not given)	4	34*!	0	0	41*	RORg DNA counter=>40
O=C(COc1ccc(/C=N/NC(=O)c2cc3ccccc3o2)cc1Br)Nc1ccccc1	-7	19*	-21	-63	26*
O=C(CSc1nnc(-c2ccc(S(=O)(=O)N3CCOCC3)cc2)o1)c1ccccc1F	-20	21*	1	0	10
CC[C@@]1(O)C(=O)OCc2c1cc1n(c2=O)Cc2c-1nc1cc(F)c(C)c3c1c2[C@@H](N)CC3	nt	-3	nt	nt	nt
COc1cccc(NC(=O)Cn2nnc(C(=O)Nc3ccccc3)c2N)c1	-22	0	-3	-1	nt
Cc1oc2c(cc(NS(=O)(=O)c3cccs3)c3ccccc32)c1C(=O)OC(C)C	6	50*	1	-3	72*
COC(=O)c1cc(C#N)c(NCc2ccc(Cl)cc2Cl)nc1C	-4	24*	2	-1	7
CCN(CC)S(=O)(=O)c1ccc(C(=O)OCCN2C(=O)c3cccc4c(N5CCOCC5)ccc(c34)C2=O)cc1	1	278*	-2	1	217*	RORg DNA counter=>40
Cc1nc(C)c(-c2ccc(SCC(=O)Nc3cccc(Cl)c3C)nn2)s1	-4	16*	14	-2	-4
COc1ccc(C2(NC(C)=O)CCN(Cc3cccnc3)CC2)cc1	13	-3	-1	-2	nt
SMILES	NR2E3 ag-1	Rev-erbA mod	NR2E3 ag-2	PG9 Ab binder	Rev-erbA confirm	others
CCn1cc(/C=C(\NC(=O)c2cc(OC)c(OC)c(OC)c2)C(=O)N2CCOCC2)c2ccccc21	1	-2	nt	0	nt
COc1ccc(-c2csc3ncnc(N4CCN(S(=O)(=O)c5cccc(Br)c5)CC4)c23)cc1	2	16*	-2	7	18*
O=C(Cn1cc(C(F)(F)F)cc(Cl)c1=O)NCc1ccc(Cl)cc1Cl	-27	39*	3	4	56*	RORg DNA counter=>40
Cc1ccc(Cn2cc(CN3[C@@H](CC(C)C)COc4cccc(F)c4S3(=O)=O)nn2)cc1	nt	1	nt	nt	nt
Cc1nn(CC2CC2)c(=O)n1-c1cccc(Cl)c1	9	0	3	0	nt
Cc1ccc(Cn2nc(C)c(NC(=O)CSc3nc4c(c(C(F)(F)F)n3)CCc3ccccc3-4)c2C)cc1	-4	45*	-1	-1	29*
COC(=O)CNC(=O)CNC(=O)c1nn(-c2ccc(OC)c(OC)c2)c(=O)c2ccccc12	10	1	-1	-3	nt
CC(NC(=O)C1CCCCC1)C(=O)NC1=NCCS1 (stereo not given)	15	-4	-5	-2	nt
CCOC(=O)c1sc(Nc2ccccc2)nc1C	-124	2	1	-1	nt
O=C(Nc1nc(-c2cccs2)c(-c2cccs2)s1)C1CCCC1	-5	80*	nt	4	114*	RORg DNA counter=i
COc1ccc(-n2nc(C(=O)NCC(=O)Nc3ccccn3)c3ccccc3c2=O)cc1	-14	42*	-4	1	18*
CC(=O)NN1C(=O)/C(=C\c2ccc(O)cc2)SC1=S	19	20*	-5	-6	19*
CN(C)c1ccc(/C=C/c2cc[n+](C)cc2)cc1	1	28*	11	-22	44*	RORg DNA counter=>40
C[C@@H]1O[C@@H](OC[C@H]2OC(Oc3c(-c4ccc(OCCO)c(OCCO)c4)oc4cc(OCCO)cc(O)c4c3=O)[C@H](O)[C@@H](O)[C@@H]2O)[C@H](O)[C@H](O)[C@H]1O (stereo not given in full)	nt	15	nt	nt	nt
CCOc1ccc(NC(=O)NC2CC(=O)N(c3ccc(OC)cc3)C2)cc1 (stereo not given)	20	0	1	-1	nt
C=C(C)c1cccc(C(C)(C)NC(=O)N2CCN(C/C=C/c3ccccc3)CC2)c1	-8	9	-1	0	nt
CC(C)CSc1ncccc1-c1nc2ccccc2[nH]1	nt	17*	nt	nt	11*
CC/C=C\C/C=C\C/C=C\C/C=C\C/C=C\CCCC(=O)OCC	nt	-8	nt	nt	nt
C[C@H](NC(=O)c1cccc([N+](=O)[O-])c1)C(=O)OCC(=O)c1ccccc1Br	-5	3	nt	1	nt
O=C(CCNC(=O)c1ccc(Cl)cc1)Nc1ccccc1N1CCCC1	11	-1	0	-5	nt
O=C(NC1CCCCN(Cc2ccc(Cl)cc2)C1=O)c1cccc([N+](=O)[O-])c1 (stereo not given)	nt	2	nt	nt	nt
O=C(N[C@H](C(=O)N1CCC[C@H]1C(=O)NCCc1ccccc1Cl)C1CCCCC1)c1ccccc1	nt	4	nt	-1	nt
Cc1cc(C)c2nc(SCC(=O)N3CCCCC3)c(C#N)cc2c1	-14	27*	nt	-1	23*
Cc1ccc(Oc2ccc(S(=O)(=O)N3CCOCC3)cc2C(N)=O)c(-n2nc3ccccc3n2)c1	-22	1	0	-1	nt
Cc1ccc2cc(CCNC(=O)C(=O)c3c[nH]c4ccccc34)c(=O)[nH]c2c1	-20	40*	2	-1	19*
